In ChEMBL document CHEMBL1155478, “Novel C-aryl glucoside SGLT2 inhibitors as potential antidiabetic agents: Pyridazinylmethylphenyl glucoside congeners” (Bioorg Med Chem Lett, 2010):

Experiments:
[1] = target: T1, Sodium/glucose cotransporter 2 (Homo sapiens, UniProt P31639); assay: Inhibition of human SGLT2 expressed in CHO cells assessed as [14C]alpha-methyl-D-glucopyranoside uptake after 2 hrs by liquid scintillation counting; type: cell-based
T1 sequence (P31639 whole entry): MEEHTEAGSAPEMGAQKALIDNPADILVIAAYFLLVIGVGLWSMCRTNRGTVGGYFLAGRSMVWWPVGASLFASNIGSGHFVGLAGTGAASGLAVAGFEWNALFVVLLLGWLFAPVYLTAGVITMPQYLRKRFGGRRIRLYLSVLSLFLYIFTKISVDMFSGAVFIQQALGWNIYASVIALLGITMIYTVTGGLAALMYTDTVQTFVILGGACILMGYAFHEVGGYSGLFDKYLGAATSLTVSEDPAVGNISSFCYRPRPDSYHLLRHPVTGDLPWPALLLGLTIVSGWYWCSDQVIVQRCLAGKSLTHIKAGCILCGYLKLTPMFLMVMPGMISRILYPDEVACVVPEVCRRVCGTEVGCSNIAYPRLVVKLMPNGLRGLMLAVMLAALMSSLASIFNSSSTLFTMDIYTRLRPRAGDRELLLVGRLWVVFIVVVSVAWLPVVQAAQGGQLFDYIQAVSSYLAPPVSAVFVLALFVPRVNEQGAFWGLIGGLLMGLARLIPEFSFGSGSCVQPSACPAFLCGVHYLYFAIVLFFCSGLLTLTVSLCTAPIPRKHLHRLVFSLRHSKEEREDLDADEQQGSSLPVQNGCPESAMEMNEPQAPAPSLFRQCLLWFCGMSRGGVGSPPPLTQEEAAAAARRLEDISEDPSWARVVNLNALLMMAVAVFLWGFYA
Summary of the method: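 CHO cells stably transfected with hSGLT2 (pcDNA3.1(+), G418-selected), seeded at 5 × 10⁴ cells/well and used 1 day later. Cells pre-incubated 10 min at 37 °C in Na⁺-free choline chloride buffer pH 7.4. Then incubated 2 h at 37 °C in NaCl uptake buffer with 1 mM unlabeled AMG plus ¹⁴C-AMG, with inhibitor or DMSO. Washed with 10 mM AMG buffer; radioactivity counted by liquid scintillation.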

Rattus norvegicus [2] = assay: Increase of urinary glucose excretion in normal Sprague-Dawley rat assessed per 200 g of body weight at 10 mg/kg, po subsequently dosed orally with 50% aqueous glucose solution measured up to 24 hrs (RVB = […] mg/200 g of body weight); type: functional, Urine
Rattus norvegicus [3] = assay: Increase of urinary volume in normal Sprague-Dawley rat assessed […] at 10 mg/kg, po subsequently dosed orally with 50% aqueous glucose solution measured up to 24 hrs (RVB = 3.9 +/- 0.23 ml/200 mg body weight)
[4] = Oral bioavailability in Sprague-Dawley rat at 5 mg/kg; type: ADME, organism-based; details: in vivo
Summary of the method: (§1)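 Male SD rats given a single oral dose of 5 mg/kg. Plasma sampled to obtain Cmax, time to Cmax and elimination half-life after oral dosing. Oral bioavailability (F) determined.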

Rattus norvegicus [5] = assay: Increase of urinary volume in normal Sprague-Dawley rat at 10 mg/kg, po subsequently dosed orally with 50% aqueous glucose solution measured up to 24 hrs relative to control; type: functional, Urine
[6] = Cmax in Sprague-Dawley rat at 5 mg/kg, po after 0.33 hrs; type: ADME, organism-based; parameters: dose 5 mg/kg, route oral; details: in vivo; summary of the method: as §1
[7] = Elimination half life in Sprague-Dawley rat at 5 mg/kg, po; type: ADME, organism-based; parameters: dose 5 mg/kg, route oral; details: in vivo, read-out: beta t1/2 (converted); summary of the method: as §1
Rattus norvegicus [8] = assay: Increase of urinary glucose excretion in normal Sprague-Dawley rat at 10 mg/kg, po subsequently dosed orally with 50% aqueous glucose solution measured up to 24 hrs relative to control; type: functional, Urine
in vivo = details: Sprague-Dawley, rat, po, 5 mg/kg

COc1cccc(-c2ccc(Cc3cc([C@@H]4O[C@H](CO)[C@@H](O)[C@H](O)[C@H]4O)ccc3Cl)nn2)c1 gave an IC50 [1] of 351 nM.
Work on CC(C)Oc1ccc(Cc2cc([C@@H]3O[C@H](CO)[C@@H](O)[C@H](O)[C@H]3O)ccc2Cl)nn1 yielded an IC50 [1] of 110 nM.
With CSc1ccc(Cc2cc([C@@H]3O[C@H](CO)[C@@H](O)[C@H](O)[C@H]3O)ccc2Cl)nn1 the Activity (Rattus norvegicus [2]) was 344 mg, the Activity (Rattus norvegicus [3]) was 5.07 mL and the bioavailability [4] was 26.1%. The “fold change (FC)” value (Rattus norvegicus [5]) was 1.3, the Cmax [6] was 310 ng/mL and the half-life [7] was 1.94 h. The “fold change (FC)” value (Rattus norvegicus [8]) was 180.
For Cc1nnc(Cc2cc([C@@H]3O[C@H](CO)[C@@H](O)[C@H](O)[C@H]3O)ccc2Cl)c2ccccc12, the IC50 [1] was over 10000 nM.
Work on CCOc1ccc(Cc2cc([C@@H]3O[C@H](CO)[C@@H](O)[C@H](O)[C@H]3O)ccc2Cl)cc1 [DAPAGLIFLOZIN] yielded a Cmax at 0.67 h (in vivo) of 2500 ng/mL, a bioavailability [4] of 88.4% and a half-life [7] of 4 h.
